Test results as given in ChEMBL document CHEMBL1125156, “Inhibitors of human leukocyte proteinase-3” (J Med Chem, 1990).
Activity calls are given as the source filed them. The calls are words filed in the database; no cut-off is given here.

Columns and labels:
[1] = molecular target: T1, Myeloblastin (Homo sapiens) (UniProt P24158); assay: Evaluated for the inhibition of Human leukocyte Proteinase 3 (PR-3)
T1 sequence (whole entry): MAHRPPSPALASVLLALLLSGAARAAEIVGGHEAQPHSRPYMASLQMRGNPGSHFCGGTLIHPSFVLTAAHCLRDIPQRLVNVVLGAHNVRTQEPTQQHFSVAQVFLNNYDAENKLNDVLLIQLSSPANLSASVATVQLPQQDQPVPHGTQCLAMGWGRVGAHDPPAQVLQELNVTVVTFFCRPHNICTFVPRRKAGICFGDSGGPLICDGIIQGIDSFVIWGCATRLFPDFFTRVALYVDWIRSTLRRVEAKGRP
Summary of the method: (§1)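 PR-3 purified from polymorphonuclear leukocyte granules. Inhibitor in DMSO was incubated with enzyme in 0.1 M phosphate, pH 6.5, in a constant-temperature bath. Aliquots taken over time went into BOC-Ala-p-nitrophenol (20 mM acetonitrile stock) in phosphate buffer. After 30 s, A347.5 was read for 1 min. kobs came from ln(vt/v0) versus time and is reported as kobs/[I] (M-1 s-1).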

[2] = molecular target: T1, Myeloblastin (Homo sapiens); assay: Evaluated for the inhibition of Human leukocyte Proteinase 3 (PR-3) following a 10-min incubation with a 50-fold excess of inhibitor; settings: concentration not given here
[3] = molecular target: T2, Neutrophil elastase (Homo sapiens) (UniProt P08246); assay: Evaluated for the inhibition of Human leukocyte elastase
T2 sequence (whole entry): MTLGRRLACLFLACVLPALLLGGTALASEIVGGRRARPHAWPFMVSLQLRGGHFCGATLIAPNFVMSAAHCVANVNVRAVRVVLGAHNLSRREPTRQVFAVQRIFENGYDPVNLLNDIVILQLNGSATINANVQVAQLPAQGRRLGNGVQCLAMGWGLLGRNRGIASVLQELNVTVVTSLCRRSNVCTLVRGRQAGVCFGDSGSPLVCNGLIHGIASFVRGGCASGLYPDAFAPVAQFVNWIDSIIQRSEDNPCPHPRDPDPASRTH

[4] = molecular target: T1, Myeloblastin (Homo sapiens); assay: Evaluated for the inhibition of Human leukocyte Proteinase 3 (PR-3); Inactive; summary of the method: as §1

K obs / 1 [1]	Structure (SMILES)	further results
3800 M⁻¹ s⁻¹	CCCCC1CC(=O)N(OS(=O)(=O)/C=C/c2ccccc2)C1=O (stereo not drawn)	–
8100 M⁻¹ s⁻¹	CC(C)C1CC(=O)N(OS(=O)(=O)/C=C/c2ccccc2)C1=O (stereo not drawn)	K obs / 1 [3]: 100000 M⁻¹ s⁻¹
10400 M⁻¹ s⁻¹	CC(C)CC1CC(=O)N(OS(=O)(=O)/C=C/c2ccccc2)C1=O (stereo not drawn)	–
4500 M⁻¹ s⁻¹	CC1CC(=O)N(OS(=O)(=O)/C=C/c2ccccc2)C1=O (stereo not drawn)	–

More lines, now with the values behind:

Structure (SMILES)	K obs / 1 [1]	further results
O=C1CC(Cc2ccccc2)C(=O)N1OS(=O)(=O)/C=C/c1ccccc1 (stereo not drawn)	–	inhibition [2]: < 35%
O=C1CCC(=O)N1OS(=O)(=O)/C=C/c1ccccc1	–	inhibition [2]: < 35%
CC(C)C1CC(=O)N(OS(C)(=O)=O)C1=O (stereo not drawn)	2200 M⁻¹ s⁻¹	–
CC(C)CC1CC(=O)N(OS(C)(=O)=O)C1=O (stereo not drawn)	1200 M⁻¹ s⁻¹	–
CC1CC(=O)N(OS(C)(=O)=O)C1=O (stereo not drawn)	2300 M⁻¹ s⁻¹	–
CCC1CC(=O)N(OS(C)(=O)=O)C1=O (stereo not drawn)	13400 M⁻¹ s⁻¹	–
CS(=O)(=O)ON1C(=O)CCC1=O	–	K obs / 1 [4]: inactive
CCCCC1CC(=O)N(OS(C)(=O)=O)C1=O (stereo not drawn)	800 M⁻¹ s⁻¹	K obs / 1 [3]: 4100 M⁻¹ s⁻¹
CCCC1CC(=O)N(OS(C)(=O)=O)C1=O (stereo not drawn)	8600 M⁻¹ s⁻¹	K obs / 1 [3]: 8600 M⁻¹ s⁻¹
CS(=O)(=O)ON1C(=O)CC(Cc2ccccc2)C1=O (stereo not drawn)	–	K obs / 1 [3]: 1100 M⁻¹ s⁻¹; K obs / 1 [4]: inactive
